Source: PubChem BioAssay (several laboratories)
The list is not random: actives were taken first. Their share in the collection is about 2.3%.
PfHsp90 set2 – growth inhibition of yeast expressing Plasmodium Hsp90 | 310,000 compounds, 0.32% hits | inhibition, % at 9.4 µM | S. cerevisiae expressing PfHsp90, BacTiter-Glo ATP, 48 h; yeast lacking PDR1 and PDR3 efflux regulators;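 active means every replicate shows inhibition above about 80%, whatever the replicate mean, limit read from the data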
PAX8 inh HTS – PAX8 transcriptional activity inhibition; RMG-I TPO-luciferase reporter, SteadyGlo, 24 h; inhibition, % at 12.6 µM; 360,000 compounds, 1.2% hits; AID 652154;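 active means mean replicate inhibition at least 60% with every replicate also reaching 60%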;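 further: luciferase light reporting Pax8 driven TPO promoter activity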
Env fusion inh – blocks HIV Env-driven cell-cell fusion. AID 651610. 360,000 compounds, 1.1% hits. inhibition, % at 12.3 µM. HeLa-JRFL Env/CEM21 cell fusion, luciferase;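 active means mean replicate inhibition score of at least 50 and every replicate individually at or above 50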
Arrestin-AP2 inh – human beta-arrestin and AP2 interaction inhibition | 340,000 compounds, 0.31% hits | inhibition, % at 10 µM | AID 504490 | FITC-arrestin peptide / GST-AP2 beads, flow cytometry; AP2 beta2 appendage carries R879A mutation;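 active means inhibition above a set limit, near 3 SD of compounds lacking own fluorescence, cut at about 54% in these data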
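system = GST-tagged AP2 beta2-adaptin appendage (R879A) on 4 µm glutathione beads | reagent = FITC-labelled arrestin peptide probe, 50 nM final | schedule = compound with beads 12 min RT, then probe 1 h RT | signal = HyperCyt-sampled flow cytometry, FL1 channel, ex 488/em 535 nm | read-out = percent response from loss of bead-bound FITC fluorescence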
Glyco luc inh – N-linked glycosylation inhibition | reporter increase, % at 12.5 µM | AID 588692 | 360,000 compounds, 0.23% hits | D54 ERlucT glycosylation luciferase reporter, 24 h; percent of 100 nM tunicamycin response;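 active means mean luciferase reporter signal, scaled so untreated is 0 and the glycosylation-blocking control 100, at or above a set limit in every replicate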;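 further: luciferase carries N-glycosylation sites so blocking glycosylation raises the light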
Rtt109 Vps75 – blocks Candida albicans Rtt109/Vps75 acetyltransferase activity; Q5AAJ8; purified Rtt109/Vps75, ThioGlo CoA-SH fluorescence, 4 h; inhibition, % at 34.9 µM; 330,000 compounds, 0.16% hits; AID 540336;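 active means inhibition of at least 50% in every replicate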
Target sequence (Q5AAJ8 whole entry, looked up): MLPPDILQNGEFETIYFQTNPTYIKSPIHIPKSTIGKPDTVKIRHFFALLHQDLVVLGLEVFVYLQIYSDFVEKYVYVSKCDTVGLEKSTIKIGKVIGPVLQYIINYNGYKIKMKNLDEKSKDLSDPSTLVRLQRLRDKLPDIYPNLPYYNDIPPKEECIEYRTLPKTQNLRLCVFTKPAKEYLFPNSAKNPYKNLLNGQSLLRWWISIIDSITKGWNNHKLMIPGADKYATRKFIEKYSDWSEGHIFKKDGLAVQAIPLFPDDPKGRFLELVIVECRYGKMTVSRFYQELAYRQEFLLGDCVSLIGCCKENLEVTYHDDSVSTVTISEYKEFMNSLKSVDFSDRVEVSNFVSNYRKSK
Of the large screens only hits and unclear results are named; the others gave an inactive call; [ ] = another dose, or the depositor's remark.

CCOC(=O)C1=C(C)NC2=C(C(=O)CCC2)C1c1coc2ccccc2c1=O (centres undefined)	none (no result: PAX8 inh HTS, Env fusion inh)
FC(F)(F)c1nc(-c2ccncc2)ncc1-c1nnnn1-c1ccccc1	none (no result: PAX8 inh HTS)
C[C@@H]1CN([C@H](C)CO)C(=O)c2c(c3ccccc3n2C)-c2ccccc2CO[C@H]1CN(C)C(=O)Nc1cccc(C(F)(F)F)c1	PAX8 inh HTS 79 (no result: PfHsp90 set2, Env fusion inh, Arrestin-AP2 inh, Glyco luc inh, Rtt109 Vps75)
Cn1cnc(S(=O)(=O)N[C@@H]2CC[C@H](CC(=O)N3CCN(c4ccccc4)CC3)O[C@H]2CO)c1	none (no result: PfHsp90 set2, Arrestin-AP2 inh, Glyco luc inh, Rtt109 Vps75)
COc1ccc(NC(=S)N(CCCN2CCCC2)Cc2cccs2)cc1	none
CCC(C)OC(=O)C[N+](C)(C)CCOC1CC2CCC1(C)C2(C)C (centres undefined)	Env fusion inh 66
COc1ccc(O)c(/C=N/NC(=O)c2cccc(N3CCCC3=O)c2)c1	none
CCCN(C)C[C@@H]1Oc2cc(C#CCOC)ccc2S(=O)(=O)N([C@@H](C)CO)C[C@@H]1C	none (no result: PfHsp90 set2, PAX8 inh HTS, Arrestin-AP2 inh, Glyco luc inh, Rtt109 Vps75)
COc1ccc(S(=O)(=O)N(C)C[C@@H]2OCCCC[C@H](C)Oc3ccc(NC(=O)C4CCCCC4)cc3C(=O)N([C@H](C)CO)C[C@H]2C)cc1	none (no result: PfHsp90 set2, Arrestin-AP2 inh, Glyco luc inh, Rtt109 Vps75)
O=C(Cn1c2[n+](c3ccc(C(F)(F)F)cc31)CCCCC2)Nc1ccc(Br)cc1	none (no result: PfHsp90 set2, PAX8 inh HTS, Env fusion inh)
Cc1csc(N(C)C(=O)CSc2nnc(COc3cccc4ccccc34)o2)n1	Env fusion inh 105 (no result: PAX8 inh HTS)
Clc1ccccc1CSc1nnc(-c2ccccn2)n1Cc1ccco1	Env fusion inh 66 (no result: PAX8 inh HTS)
C[C@H](CO)N1C[C@H](C)[C@H](CN(C)CC2CC2)Oc2cc(-c3cccc(C#N)c3)ccc2S1(=O)=O	none (no result: PfHsp90 set2, Env fusion inh, Arrestin-AP2 inh, Glyco luc inh, Rtt109 Vps75)
CC(C)CC#Cc1ccc2c(c1)O[C@@H](CN(C)S(=O)(=O)c1cccc(F)c1)[C@@H](C)CN([C@H](C)CO)S2(=O)=O	Env fusion inh 68[16.7 µM] (no result: PfHsp90 set2, PAX8 inh HTS, Arrestin-AP2 inh, Glyco luc inh, Rtt109 Vps75)
O=C(Nc1nc(-c2ccccn2)cs1)c1cccc(S(=O)(=O)N2CCOCC2)c1	PAX8 inh HTS 81 (no result: Env fusion inh)
Cc1ccc(-c2ccc([C@@H]3[C@@H]4CN(Cc5ccccc5F)C[C@H]3N4)cc2)cc1	PAX8 inh HTS 89.4 (no result: PfHsp90 set2, Env fusion inh, Arrestin-AP2 inh, Glyco luc inh, Rtt109 Vps75)
CCN(CC(=O)Nc1ccc(OC)cc1)CC(=O)Nc1cccc(S(=O)(=O)N2CCOCC2)c1	none (no result: PfHsp90 set2, Arrestin-AP2 inh, Rtt109 Vps75)
COc1cccc(NC(=O)C[C@@H]2CC[C@@H]3[C@H](COc4ccc(NC(=O)c5ccccc5F)cc4C(=O)N3C)O2)c1	none (no result: PfHsp90 set2, Env fusion inh, Arrestin-AP2 inh, Glyco luc inh, Rtt109 Vps75)
Cc1ccc(-n2nnnc2SCn2nnc3ccccc3c2=O)c(C)c1	Env fusion inh 75.5 (no result: PAX8 inh HTS)
O=C(N[C@@H]1CC[C@@H](CCNC(=O)C2CC2)O[C@@H]1CO)c1ccccn1	none (no result: PfHsp90 set2, PAX8 inh HTS, Arrestin-AP2 inh, Glyco luc inh, Rtt109 Vps75)
CN(C)CCNC(=O)c1cc2c(s1)-c1ccc(Cl)cc1SC2	PAX8 inh HTS 93
CN(C)CCCNC(=O)[C@H]1[C@H](CO)[C@H]2Cn3c(ccc(-c4ccc(F)cc4)c3=O)[C@@H]1N2C	none (no result: PfHsp90 set2, Env fusion inh, Arrestin-AP2 inh, Glyco luc inh, Rtt109 Vps75)
Cc1cc(O)c(C(C)C)cc1NC(=O)c1ccccc1Cl	PAX8 inh HTS 70.4 (no result: Env fusion inh)
CCCC#Cc1ccc2c(c1)O[C@@H](CN(C)S(=O)(=O)c1cccc(F)c1)[C@@H](C)CN([C@@H](C)CO)S2(=O)=O	Env fusion inh 60[16.7 µM] (no result: PfHsp90 set2, PAX8 inh HTS, Arrestin-AP2 inh, Glyco luc inh, Rtt109 Vps75)
O=C(Nc1ccc(Cl)cc1)c1cc2c(cc1O)[nH]c1ccccc12	Env fusion inh 62
O=C(C[C@H]1CC[C@H]2[C@@H](COC[C@H](O)CN2Cc2ccc(Oc3ccccc3)cc2)O1)N1CCN(c2ccccc2)CC1	none (no result: PfHsp90 set2, Arrestin-AP2 inh, Glyco luc inh, Rtt109 Vps75)
C[C@@H]1CCCCO[C@H](CN(C)C(=O)Nc2ccc(F)cc2)[C@@H](C)CN([C@@H](C)CO)C(=O)c2cc(NS(=O)(=O)c3ccc(Cl)cc3)ccc2O1	PAX8 inh HTS 83 (no result: PfHsp90 set2, Arrestin-AP2 inh, Glyco luc inh, Rtt109 Vps75)
